Tests used:
Klebsiella pneumoniae [1] = test: Antibacterial activity against KPC2-producing Klebsiella pneumoniae K4725 clinical isolate after 24 hrs by microdilution method; type: functional; conditions: K4725, 24 h
Outline: (§1)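 Clinical isolate screen by broth microdilution with about 1-1.2 × 10^6 cells/ml and 24 h incubation. MIC is the lowest concentration with no growth. For isolate collections, MIC90 is the MIC inhibiting ≥90% of isolates. Multidrug resistance was defined as resistance to at least […] antimicrobial class.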

Acinetobacter baumannii [2] = test: Antibacterial activity against oxacillinase 58-producing Acinetobacter baumannii K12-21 clinical isolate after 24 hrs by microdilution method; type: functional; conditions: K12-21, 24 h
Outline: (§2)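 Broth microdilution in Mueller-Hinton broth (modified CLSI M07-A9), clinical isolates at about 1-1.2 × 10^6 cells/ml. Inoculum mixed 1:1 with serial compound dilutions; stocks made in up to 100% DMSO, final DMSO ≤1%. Incubated 24 h.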

Enterococcus faecium [3] = test: Antibacterial activity against vancomycin resistant Enterococcus faecium 50,673,722 clinical isolate after 24 hrs by microdilution method; type: functional; conditions: Enterococcus faecium, 50,673,722, 24 h; outline: as §2
Pseudomonas aeruginosa [4] = test: Antibacterial activity against Pseudomonas aeruginosa PAO1 DSM 19880 ATCC 15692 after 48 hrs by microdilution method; type: functional; conditions: PAO1 DSM 19880 ATCC 15692, 48 h
Outline: (§3)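 Broth microdilution (CLSI M07-A9, modified) in Mueller-Hinton broth; inoculum about 2.5-3 × 10^4 cells/ml mixed 1:1 with serial compound dilutions. Stock solutions in up to 100% DMSO, final DMSO ≤1%. Incubated 35 °C for 48 h.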

Acinetobacter baumannii [5] = test: Antibacterial activity against oxacillinase 23-producing Acinetobacter baumannii K47-42 clinical isolate after 24 hrs by microdilution method; type: functional; conditions: K47-42, 24 h; outline: as §2
Escherichia coli [6] = test: Antibacterial activity against Escherichia coli clinical isolates after 24 hrs by microdilution method; type: functional; outline: as §1
[7] = Selectivity index, ratio of EC50 for human RBC to MIC for methicillin resistant Staphylococcus epidermidis RP62A ATCC 35984/CCUG 31568; type: toxicity; conditions: human red blood cells (RBC), read-out: Selectivity Index
Outline: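 SI = hemolytic EC50 / MRSE MIC. Hemolysis: washed human RBCs (heparinized blood, healthy adult donor) at 10% in PBS pH 7.4, mixed 9:1 with serial compound dilutions, 37 °C for 1 h. 0.05% Triton X-100 set 100% lysis, 0.5% DMSO set baseline. MIC from MHB microdilution, 35 °C, […].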

Staphylococcus aureus [8] = test: Antibacterial activity against methicillin resistant Staphylococcus aureus IHT 99040 clinical isolate after 24 hrs by microdilution method; type: functional; conditions: IHT 99040, 24 h; outline: as §2
Staphylococcus aureus [9] = test: Antibacterial activity against Staphylococcus aureus ATCC 9144 after 48 hrs by microdilution method; type: functional; conditions: ATCC 9144, 48 h; outline: as §3
Enterococcus faecium [10] = test: Antibacterial activity against vancomycin resistant Enterococcus faecium K36-18 clinical isolate after 24 hrs by microdilution method; type: functional; conditions: K36-18, 24 h; outline: as §2
Pseudomonas aeruginosa [11] = test: Antibacterial activity against Verona integron-encoded metallo-beta-lactamase 4-producing Pseudomonas aeruginosa K3473 clinical isolate after 24 hrs by microdilution method; type: functional; conditions: K3473, 24 h; outline: as §1
Escherichia coli [12] = test: Antibacterial activity against New Delhi metallo-beta-lactamase 1-producing Escherichia coli 50,739,822 clinical isolate after 24 hrs by microdilution method; type: functional; conditions: Escherichia coli, 50,739,822, 24 h; outline: as §1
Escherichia coli [13] = test: Antibacterial activity against Escherichia coli ATCC 25922 after 48 hrs by microdilution method; type: functional; conditions: ATCC 25922, 48 h; outline: as §3
Pseudomonas aeruginosa [14] = test: Antibacterial activity against Verona integron-encoded metallo-beta-lactamase 2-producing Pseudomonas aeruginosa K347 clinical isolate after 24 hrs by microdilution method; type: functional; conditions: K347, 24 h; outline: as §1
Enterococcus faecium [15] = test: Antibacterial activity against vancomycin resistant Enterococcus faecium TUH50-22 clinical isolate after 24 hrs by microdilution method; type: functional; conditions: TUH50-22, 24 h; outline: as §2
Escherichia coli [16] = test: Antibacterial activity against imipenem 26-type carbapenemase-producing Escherichia coli 50,857,972 clinical isolate after 24 hrs by microdilution method; type: functional; conditions: Escherichia coli, 50,857,972, 24 h; outline: as §1
Pseudomonas aeruginosa [17] = test: Antibacterial activity against Pseudomonas aeruginosa clinical isolates after 24 hrs by microdilution method; type: functional; outline: as §1
Acinetobacter baumannii [18] = test: Antibacterial activity against oxacillinase 24-producing Acinetobacter baumannii K55-13 clinical isolate after 24 hrs by microdilution method; type: functional; conditions: K55-13, 24 h; outline: as §2
Klebsiella pneumoniae [19] = test: Antibacterial activity against New Delhi metallo-beta-lactamase 1-producing Klebsiella pneumoniae K6645 clinical isolate after 24 hrs by microdilution method; type: functional; conditions: K6645, 24 h; outline: as §1
Pseudomonas aeruginosa [20] = test: Antibacterial activity against New Delhi metallo-beta-lactamase 1-producing Pseudomonas aeruginosa 50,692,172 clinical isolate after 24 hrs by microdilution method; type: functional; conditions: Pseudomonas aeruginosa, 50,692,172, 24 h; outline: as §1
Escherichia coli [21] = test: Antibacterial activity against oxacillinase 48-producing Escherichia coli 50,579,417 clinical isolate after 24 hrs by microdilution method; type: functional; conditions: Escherichia coli, 50,579,417, 24 h; outline: as §1
Bacillus subtilis = test: Antibacterial activity against Bacillus subtilis 168 ATCC 23857 after 48 hrs by microdilution method; type: functional; conditions: subsp. subtilis str. 168 ATCC 23857, 48 h; outline: as §3
Acinetobacter baumannii [22] = test: Antibacterial activity against colistin-resistant oxacillinase 23-producing Acinetobacter baumannii K63-58 clinical isolate after 24 hrs by microdilution method; type: functional; conditions: K63-58, 24 h; outline: as §2
Klebsiella pneumoniae [23] = test: Antibacterial activity against New Delhi metallo-beta-lactamase 1/oxacillinase 181-producing Klebsiella pneumoniae 50531633 clinical isolate after 24 hrs by microdilution method; type: functional; conditions: Klebsiella pneumoniae, 50531633, 24 h; outline: as §1
Klebsiella pneumoniae [24] = test: Antibacterial activity against Klebsiella pneumoniae clinical isolates after 24 hrs by microdilution method; type: functional; outline: as §1
Staphylococcus aureus [25] = test: Antibacterial activity against Staphylococcus aureus clinical isolates after 24 hrs by microdilution method; type: functional; outline: as §1
[26] = test system: Staphylococcus epidermidis; test: Antibiofilm activity against Staphylococcus epidermidis RP62A ATCC 35984/CCUG 31568 incubated for 24 +/- 2 hrs by crystal violet staining based assay; type: functional
Outline: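 Mature S. epidermidis RP62A biofilms: filtered overnight TSB culture adjusted to 2 McFarland, diluted in TSB with 1% glucose to about 6 × 10^6 CFU/ml, grown 24 ± 2 h at 37 °C static, then PBS-washed. Compounds in 50% TSBglu added for 24 ± 2 h at 37 °C. Biomass given as % of untreated control; ≥90% eradication threshold. Compounds tested at 2x, 5x and 10x MIC, 4-8 parallels on 2-3 plates, highest and lowest values excluded.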

Escherichia coli [27] = test: Antibacterial activity against Verona integron-encoded metallo-beta-lactamase 29-producing Escherichia coli 50,639,799 clinical isolate after 24 hrs by microdilution method; type: functional; conditions: Escherichia coli, 50,639,799, 24 h; outline: as §1
Klebsiella pneumoniae [28] = test: Antibacterial activity against oxacillinase 245-producing Klebsiella pneumoniae 50,625,602 clinical isolate after 24 hrs by microdilution method; type: functional; conditions: Klebsiella pneumoniae, 50,625,602, 24 h; outline: as §1

| SMILES | MIC (Klebsiella pneumoniae [1]) [µg/mL] | MIC (Acinetobacter baumannii [2]) [µg/mL] | MIC (Enterococcus faecium [3]) [µg/mL] | MIC (Pseudomonas aeruginosa [4]) [µg/mL] | MIC (Acinetobacter baumannii [5]) [µg/mL] | MIC (Escherichia coli [6]) [µg/mL] | selectivity ratio [7] | MIC (Staphylococcus aureus [8]) [µg/mL] | MIC (Staphylococcus aureus [9]) [µg/mL] | MIC (Enterococcus faecium [10]) [µg/mL] | MIC (Pseudomonas aeruginosa [11]) [µg/mL] | MIC (Escherichia coli [12]) [µg/mL] | MIC (Escherichia coli [13]) [µg/mL] | MIC (Pseudomonas aeruginosa [14]) [µg/mL] | MIC (Enterococcus faecium [15]) [µg/mL] | MIC (Escherichia coli [16]) [µg/mL] | MIC (Pseudomonas aeruginosa [17]) [µg/mL] | MIC (Acinetobacter baumannii [18]) [µg/mL] | MIC (Klebsiella pneumoniae [19]) [µg/mL] | MIC (Pseudomonas aeruginosa [20]) [µg/mL] | also measured |
| --- | --- | --- | --- | --- | --- | --- | --- | --- | --- | --- | --- | --- | --- | --- | --- | --- | --- | --- | --- | --- | --- |
| CC(C)(C)c1cc(C(C)(C)C)cc(S(=O)(=O)Nc2cc3ccccc3cc2C(=O)NCCNC(=N)N)c1.Cl | > 32 | 32 | 8 | 32 | 32 | 8 | 6 | 8 | 4 | 8 | ≥ 32 | > 32 | 8 | > 64 | 4 | > 32 | 32 to 64 | 32 | 32 | > 64 | MIC (Escherichia coli [21]): ≥ 32 µg/mL; MIC (Bacillus subtilis): 4 µg/mL; MIC (Acinetobacter baumannii [22]): 32 µg/mL; MIC (Klebsiella pneumoniae [23]): > 32 µg/mL; MIC (Klebsiella pneumoniae [24]): 16 to 32 µg/mL; MIC (Staphylococcus aureus [25]): 4 µg/mL; MBIC=>90 [26]: 40 µg/mL; MIC (Escherichia coli [27]): ≥ 32 µg/mL; MIC (Klebsiella pneumoniae [28]): ≥ 32 µg/mL |
| CN(c1ccc(C(=O)NCCCNC(=N)N)cc1)S(=O)(=O)c1cc(C(C)(C)C)cc(C(C)(C)C)c1.Cl | ≥ 32 | ≥ 32 | 16 | 16 | 32 | 16 | 14 | 8 | 4 | 16 | 32 | ≥ 32 | 16 | > 32 | 16 | 32 | 8 to 16 | ≥ 32 | 32 | 32 | MIC (Escherichia coli [21]): ≥ 32 µg/mL; MIC (Bacillus subtilis): 4 µg/mL; MIC (Acinetobacter baumannii [22]): ≥ 32 µg/mL; MIC (Klebsiella pneumoniae [23]): ≥ 32 µg/mL; MIC (Klebsiella pneumoniae [24]): 32 µg/mL; MIC (Staphylococcus aureus [25]): 4 µg/mL; MBIC=>90 [26]: 40 µg/mL; MIC (Escherichia coli [27]): 32 µg/mL; MIC (Klebsiella pneumoniae [28]): ≥ 32 µg/mL |

— ChEMBL document CHEMBL4152356, “Amphipathic sulfonamidobenzamides mimicking small antimicrobial marine natural products; investigation of antibacterial and anti-biofilm activity against antibiotic resistant clinical isolates” (Bioorg Med Chem, 2018)
